Measured values from ChEMBL document CHEMBL4765491, “Discovery of Potent and Selective Methylenephosphonic Acid CD73 Inhibitors” (J Med Chem, 2021).

What was measured:
[1] = Stability in rat hepatocytes; assay type: ADME, cell-based, Hepatocyte
[2] = target: T1, Ectonucleoside triphosphate diphosphohydrolase 1 (Homo sapiens, UniProt P49961); assay: Inhibition of human CD39 expressed in CHO cells incubated for 4 hrs before addition of ATP and further incubated for 60 mins by colorimetric assay
T1 sequence (P49961 whole entry): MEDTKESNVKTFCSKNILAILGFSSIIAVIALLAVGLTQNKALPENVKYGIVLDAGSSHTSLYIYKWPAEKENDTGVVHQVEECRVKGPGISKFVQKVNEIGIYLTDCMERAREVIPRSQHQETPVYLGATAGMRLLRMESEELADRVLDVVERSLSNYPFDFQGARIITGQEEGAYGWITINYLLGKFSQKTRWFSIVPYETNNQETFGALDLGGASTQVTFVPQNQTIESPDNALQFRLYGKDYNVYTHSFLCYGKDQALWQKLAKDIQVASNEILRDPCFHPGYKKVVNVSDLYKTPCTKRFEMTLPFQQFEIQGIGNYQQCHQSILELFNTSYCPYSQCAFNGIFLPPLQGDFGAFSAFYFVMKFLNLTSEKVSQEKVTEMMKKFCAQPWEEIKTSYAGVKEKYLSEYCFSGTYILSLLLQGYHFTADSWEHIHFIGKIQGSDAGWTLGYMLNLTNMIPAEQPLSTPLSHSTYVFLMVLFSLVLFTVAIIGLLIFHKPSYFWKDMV

[3] = Half life in Sprague-Dawley rat at 0.25 to 0.5 mg/kg, iv measured up to 24 hrs by LC-MS/MS analysis; assay type: ADME, organism-based; conditions: in vivo, dose 0.25-0.5 mg/kg
Method in brief: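 Male SD rats (0.27–0.30 kg), acclimated. Single IV bolus via femoral vein at 0.25 or 0.5 mg/kg in 31.6% DMA/36.8% ethanol/31.6% PEG. Jugular blood at predose, 5, 15, 30 min, 1, 2, 4, 6, 8, 24 h, collected into K2-EDTA; plasma spun at 4 °C, stored −80 °C until analysis.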

5'-nucleotidase [4] = target: T2, 5'-nucleotidase (Mus musculus, UniProt Q61503); assay: Inhibition of soluble mouse CD73 incubated for 60 mins before addition of AMP and further incubated for 60 mins by colorimetric assay
T2 sequence (Q61503 whole entry): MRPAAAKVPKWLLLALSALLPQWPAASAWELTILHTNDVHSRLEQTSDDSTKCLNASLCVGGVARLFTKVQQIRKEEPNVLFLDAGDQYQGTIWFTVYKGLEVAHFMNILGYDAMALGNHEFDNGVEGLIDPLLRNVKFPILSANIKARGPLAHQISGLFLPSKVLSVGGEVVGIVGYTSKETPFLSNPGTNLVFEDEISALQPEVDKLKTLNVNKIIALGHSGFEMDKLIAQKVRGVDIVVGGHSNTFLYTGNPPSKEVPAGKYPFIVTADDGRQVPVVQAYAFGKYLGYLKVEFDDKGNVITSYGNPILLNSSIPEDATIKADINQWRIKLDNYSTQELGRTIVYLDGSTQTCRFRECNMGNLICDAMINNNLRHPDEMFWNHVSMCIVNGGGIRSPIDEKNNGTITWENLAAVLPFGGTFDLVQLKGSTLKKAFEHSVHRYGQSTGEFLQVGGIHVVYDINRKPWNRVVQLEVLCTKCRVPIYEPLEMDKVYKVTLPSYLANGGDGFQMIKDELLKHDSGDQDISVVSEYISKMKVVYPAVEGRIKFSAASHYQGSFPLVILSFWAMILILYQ

[5] = Stability in dog hepatocytes; assay type: ADME, cell-based, Canis lupus familiaris, Hepatocyte
[6] = Stability in human hepatocytes; assay type: ADME, cell-based, Hepatocyte
5'-nucleotidase [7] = target: T2, 5'-nucleotidase; assay: Inhibition of mouse CD73 expressed in CHO cells incubated for 60 mins before addition of AMP and further incubated for 60 mins by colorimetric assay; assay type: cell-based

O=P(O)(O)COC[C@H]1O[C@@H](n2ncc3c(NC4CCCC4)nc(Cl)nc32)[C@H](O)[C@@H]1O
Stabilty [1]: Stable
IC50 [2]: > 10000 nM
half-life [3]: 1.2 h
IC50 (5'-nucleotidase [4]): 3 nM
Stabilty [5]: Stable
Stabilty [6]: Stable
IC50 (5'-nucleotidase [7]): 13 nM
